What all share (assay type): functional
Experiment [1] concerns Providencia rettgeri. Briefly: Minimum inhibitory concentration was evaluated in vitro against Providencia rettgeri M1771. In outline: (§1)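 Standard microtitration broth assay against a panel of 10 Gram-positive and Gram-negative organisms. MIC read in µg/mL and averaged over multiple experiments.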
Experiment [2] deals with Escherichia coli. Description: Antibacterial activity in vitro against Escherichia coli Vogel. In outline: as §1
The test system of experiment [3] is Streptococcus pyogenes. Description: Minimum inhibitory concentration was evaluated in vitro against Streptococcus pyogenes C 203. In outline:
as §1

In experiment [4] the test system is Staphylococcus aureus. Briefly: Minimum inhibitory concentration was evaluated in vitro against Staphylococcus aureus H 228. In outline: as §1
Experiment [5] has as its system Escherichia coli. Briefly: Antibacterial activity against Escherichia coli Vogel after oral administration in mouse. The note with it: Escherichia coli, po; read-out: PD50.
Experiment [6] relates to Streptococcus pneumoniae. Description: Minimum inhibitory concentration was evaluated in vitro against Streptococcus pneumoniae SV-1. In outline:
as §1

The test system of experiment [7] is Enterococcus faecalis. Description: Minimum inhibitory concentration was evaluated in vitro against Enterococcus faecalis MGH-2. In outline: as §1
Experiment [8] concerns Klebsiella pneumoniae. Briefly: Minimum inhibitory concentration was evaluated in vitro against Klebsiella pneumoniae MGH2. In outline:
as §1

For experiment [9], the system named is Staphylococcus aureus. Description: Minimum inhibitory concentration was evaluated in vitro against Staphylococcus aureus UC 76. In outline:
as §1

Experiment [10] deals with Escherichia coli. Briefly: Antibacterial activity against Escherichia coli Vogel after subcutaneous administration in mouse. Particulars: Escherichia coli, sc; read-out: PD50.
Experiment [11] has as its system Pseudomonas aeruginosa. Description: Minimum inhibitory concentration was evaluated in vitro against Pseudomonas aeruginosa UI-18. In outline: as §1
Experiment [12] concerns Enterobacter cloacae. Briefly: Minimum inhibitory concentration in vitro against Enterobacter cloacae MA 2646.
In experiment [13] the test system is Streptococcus pyogenes. Briefly: Antibacterial activity measured as mouse protection against Streptococcus pyogenes C 203 after subcutaneous administration. Particulars: for ED50: Streptococcus pyogenes, C 203, sc, read-out: PD50.
The test system of experiment [14] is Streptococcus pyogenes. Briefly: Compounds were evaluated in vivo for antibacterial activity for mouse protection against Streptococcus pyogenes C 203 after oral administration. The note with it: for ED50: Streptococcus pyogenes, C 203, po, read-out: PD50.
[15] abbreviates: Providencia rettgeri, read-out: MIC.
[16] abbreviates: Escherichia coli, read-out: MIC.
Where [17] appears, read: Streptococcus pyogenes, read-out: MIC.
Setting [18] is: Staphylococcus aureus, read-out: MIC.
Setting [19] is: Streptococcus pneumoniae, read-out: MIC.
Setting [20] is: Enterococcus faecalis, read-out: MIC.
Where [21] appears, read: Klebsiella pneumoniae, read-out: MIC.
The mark [22] stands for this setting: Pseudomonas aeruginosa, read-out: MIC.
Setting [23] is: Enterobacter cloacae, read-out: MIC.

Values after ≈ are worked out from the molar mass of the structure shown.

For orientation: MIC means the lowest concentration found to suppress growth. Regarding `NCC1CCN(c2c(F)cc3c(=O)c(C(=O)O)cn(C4CC4)c3c2F)C1` (stereo not drawn), the minimal inhibitory concentration (MIC) is 0.1 µg/mL (≈ 0.275 µM) in [1] (setting [15]); 0.025 µg/mL (≈ 0.0688 µM) in experiment [2] (setting [16]); 0.003 µg/mL (≈ 0.00826 µM) in experiment [3] (setting [17]); 0.013 µg/mL (≈ 0.0358 µM) in [4] (setting [18]); 0.006 µg/mL (≈ 0.0165 µM) in experiment [6] (setting [19]); 0.013 µg/mL (≈ 0.0358 µM) in [7] (setting [20]). For the same molecule, the minimal inhibitory concentration (MIC) in experiment [8] (setting [21]) was 0.05 µg/mL (≈ 0.138 µM); in experiment [9] (setting [18]), 0.003 µg/mL (≈ 0.00826 µM); in experiment [11] (setting [22]) it was 0.2 µg/mL (≈ 0.55 µM); in [12] (setting [23]), 0.013 µg/mL (≈ 0.0358 µM). Further, the ED50 in experiment [5] turned out to be 6 mg/kg; in [10], 1 mg/kg; in experiment [13] it was 0.4 mg/kg; in experiment [14] it was 4 mg/kg.

With `CCn1cc(C(=O)O)c(=O)c2cc(F)c(N3CCC(N)C3)c(OC)c21` (stereo not drawn), the MIC in experiment [1] (setting [15]) turned out to be 0.4 µg/mL (≈ 1.14 µM); in experiment [2] (setting [16]), 0.2 µg/mL (≈ 0.572 µM); in [3] (setting [17]), 0.2 µg/mL (≈ 0.572 µM); in experiment [4] (setting [18]) it was 0.2 µg/mL (≈ 0.572 µM); in experiment [6] (setting [19]) it was 0.4 µg/mL (≈ 1.14 µM); in experiment [7] (setting [20]), 0.4 µg/mL (≈ 1.14 µM). Further, the MIC in [8] (setting [21]) came to 0.2 µg/mL (≈ 0.572 µM); in experiment [9] (setting [18]) it was 0.05 µg/mL (≈ 0.143 µM); in [11] (setting [22]) it was 0.8 µg/mL (≈ 2.29 µM); in [12] (setting [23]), 0.2 µg/mL (≈ 0.572 µM). The ED50 in [5] stood at 13 mg/kg; in experiment [10], 7 mg/kg; in experiment [13], 25 mg/kg; in experiment [14], 74 mg/kg.

Take `CCN[C@H](C)[C@H]1CCN(c2nc3c(cc2F)c(=O)c(C(=O)O)cn3-c2ccc(F)cc2F)C1` (racemic): the MIC turned out to be 1.6 µg/mL (≈ 3.47 µM) in experiment [1] (setting [15]); 0.4 µg/mL (≈ 0.869 µM) in experiment [2] (setting [16]); 0.1 µg/mL (≈ 0.217 µM) in experiment [3] (setting [17]); 0.05 µg/mL (≈ 0.109 µM) in experiment [4] (setting [18]); 0.1 µg/mL (≈ 0.217 µM) in experiment [6] (setting [19]); 0.2 µg/mL (≈ 0.434 µM) in [7] (setting [20]). The MIC in [8] (setting [21]) came to 0.8 µg/mL (≈ 1.74 µM); in [9] (setting [18]), 0.013 µg/mL (≈ 0.0282 µM); in experiment [11] (setting [22]) it was 3.1 µg/mL (≈ 6.73 µM); in experiment [12] (setting [23]), 0.8 µg/mL (≈ 1.74 µM). For the same molecule, the ED50 in experiment [5] came out at 25 mg/kg; in [10], 13 mg/kg; in experiment [13] it was 2 mg/kg; in experiment [14] it was 2 mg/kg.

With `CCn1cc(C(=O)O)c(=O)c2cc(F)c(N3CCC(N)C3)c(F)c21` (stereo not drawn), the MIC in [1] (setting [15]) is 0.1 µg/mL (≈ 0.296 µM); in experiment [2] (setting [16]), 0.05 µg/mL (≈ 0.148 µM); in [4] (setting [18]), 0.2 µg/mL (≈ 0.593 µM); in experiment [8] (setting [21]), 0.1 µg/mL (≈ 0.296 µM); in experiment [9] (setting [18]), 0.05 µg/mL (≈ 0.148 µM); in experiment [11] (setting [22]) it was 0.2 µg/mL (≈ 0.593 µM). Also, the ED50 in [5] was 3 mg/kg; in experiment [10], 1 mg/kg; in experiment [13] it was 7 mg/kg; in experiment [14], 21 mg/kg.

Turning to `COc1c(N2CCC(CN)C2)c(F)cc2c(=O)c(C(=O)O)cn(C3CC3)c12` (stereo not drawn), the minimum inhibitory concentration (MIC) in experiment [1] (setting [15]) turned out to be 0.1 µg/mL (≈ 0.266 µM); in experiment [2] (setting [16]), 0.05 µg/mL (≈ 0.133 µM); in [3] (setting [17]), 0.003 µg/mL (≈ 0.00799 µM); in experiment [4] (setting [18]), 0.025 µg/mL (≈ 0.0666 µM); in [6] (setting [19]), 0.003 µg/mL (≈ 0.00799 µM); in experiment [7] (setting [20]), 0.013 µg/mL (≈ 0.0346 µM). Besides, the MIC turned out to be 0.1 µg/mL (≈ 0.266 µM) in experiment [8] (setting [21]), 0.003 µg/mL (≈ 0.00799 µM) in experiment [9] (setting [18]), 0.8 µg/mL (≈ 2.13 µM) in experiment [11] (setting [22]) and 0.05 µg/mL (≈ 0.133 µM) in experiment [12] (setting [23]). The ED50 in experiment [13] turned out to be 0.6 mg/kg; in [14], 11 mg/kg.

For the molecule `CCNCC1CCN(c2cc3c(cc2F)c(=O)c(C(=O)O)cn3C2CC2)C1` (stereo not drawn), the minimal inhibitory concentration (MIC) in [9] (setting [18]) was 0.013 µg/mL (≈ 0.0348 µM). Besides, the ED50 in experiment [10] was determined as 3 mg/kg; in [13], 5 mg/kg.

Consider `C[C@H](N)[C@H]1CCN(c2c(F)c(N)c3c(=O)c(C(=O)O)cn(C4CC4)c3c2F)C1` (stereo in doubt; 32F-S,R), for which the minimal inhibitory concentration (MIC) in experiment [1] was 0.2 µg/mL (≈ 0.51 µM); in experiment [2], 0.05 µg/mL (≈ 0.127 µM); in experiment [3], 0.013 µg/mL (≈ 0.0331 µM); in experiment [4] it was 0.025 µg/mL (≈ 0.0637 µM); in experiment [6], 0.013 µg/mL (≈ 0.0331 µM); in [7] it was 0.05 µg/mL (≈ 0.127 µM). For the same molecule, the minimal inhibitory concentration (MIC) was 0.1 µg/mL (≈ 0.255 µM) in [8], 0.006 µg/mL (≈ 0.0153 µM) in [9], 0.8 µg/mL (≈ 2.04 µM) in [11] and 0.1 µg/mL (≈ 0.255 µM) in experiment [12]. For the same molecule, the PD50 in [13] is 4 mg/kg; in experiment [14], 14 mg/kg.

For the molecule `CN[C@@H](C)[C@H]1CCN(c2nc3c(cc2F)c(=O)c(C(=O)O)cn3C2CC2)C1`, the MIC came out at 0.8 µg/mL (≈ 2.14 µM) in experiment [1] (setting [15]); 0.2 µg/mL (≈ 0.534 µM) in [2] (setting [16]); 0.4 µg/mL (≈ 1.07 µM) in experiment [3] (setting [17]); 0.8 µg/mL (≈ 2.14 µM) in experiment [4] (setting [18]); 0.4 µg/mL (≈ 1.07 µM) in [6] (setting [19]); 0.8 µg/mL (≈ 2.14 µM) in [7] (setting [20]). In addition, the MIC was 0.4 µg/mL (≈ 1.07 µM) in experiment [8] (setting [21]), 0.2 µg/mL (≈ 0.534 µM) in experiment [9] (setting [18]), 3.1 µg/mL (≈ 8.28 µM) in experiment [11] (setting [22]) and 0.4 µg/mL (≈ 1.07 µM) in [12] (setting [23]). Further, the values for the ED50 in experiment [13] and in experiment [14] were 15 mg/kg and 23 mg/kg, respectively.

Regarding `CC(N)C1CCN(c2cc3c(c(N)c2F)c(=O)c(C(=O)O)cn3C2CC2)C1` (mixture of isomers), the MIC in experiment [1] (setting [15]) was found to be 0.1 µg/mL; in experiment [2] (setting [16]) it was 0.025 µg/mL; in experiment [3] (setting [17]), 0.003 µg/mL; in [4] (setting [18]) it was 0.05 µg/mL; in experiment [6] (setting [19]), 0.003 µg/mL; in experiment [7] (setting [20]) it was 0.013 µg/mL. Moreover, the MIC in [8] (setting [21]) came out at 0.05 µg/mL; in experiment [9] (setting [18]), 0.003 µg/mL; in experiment [11] (setting [22]), 0.4 µg/mL; in [12] (setting [23]), 0.025 µg/mL. Besides, the ED50 in experiment [13] was 4 mg/kg; in experiment [14] it was 18 mg/kg.

For the origin of these results see ChEMBL document CHEMBL1126988, “Quinolone antibacterials containing the new 7-[3-(1-aminoethyl)-1- pyrrolidinyl] side chain: the effects of the 1-aminoethyl moiety and its stereochemical configurations on potency and in vivo efficacy” (J Med Chem, 1993).
